This is an account of results in ChEMBL document CHEMBL2375356, “Design, synthesis and biological evaluation of new classes of thieno[3,2-d]pyrimidinone and thieno[1,2,3]triazine as inhibitor of vascular endothelial growth factor receptor-2 (VEGFR-2)” (Eur J Med Chem, 2013).

Activity calls are given as the source filed them. The rule behind the calls is not given here.

In data set [1] the target is Vascular endothelial growth factor receptor 1 (Homo sapiens) (UniProt P17948). In words: Inhibition of VEGFR1 phosphorylation in growth factor-stimulated HUVEC.
Chain of Vascular endothelial growth factor receptor 1 (Homo sapiens) (P17948 whole entry): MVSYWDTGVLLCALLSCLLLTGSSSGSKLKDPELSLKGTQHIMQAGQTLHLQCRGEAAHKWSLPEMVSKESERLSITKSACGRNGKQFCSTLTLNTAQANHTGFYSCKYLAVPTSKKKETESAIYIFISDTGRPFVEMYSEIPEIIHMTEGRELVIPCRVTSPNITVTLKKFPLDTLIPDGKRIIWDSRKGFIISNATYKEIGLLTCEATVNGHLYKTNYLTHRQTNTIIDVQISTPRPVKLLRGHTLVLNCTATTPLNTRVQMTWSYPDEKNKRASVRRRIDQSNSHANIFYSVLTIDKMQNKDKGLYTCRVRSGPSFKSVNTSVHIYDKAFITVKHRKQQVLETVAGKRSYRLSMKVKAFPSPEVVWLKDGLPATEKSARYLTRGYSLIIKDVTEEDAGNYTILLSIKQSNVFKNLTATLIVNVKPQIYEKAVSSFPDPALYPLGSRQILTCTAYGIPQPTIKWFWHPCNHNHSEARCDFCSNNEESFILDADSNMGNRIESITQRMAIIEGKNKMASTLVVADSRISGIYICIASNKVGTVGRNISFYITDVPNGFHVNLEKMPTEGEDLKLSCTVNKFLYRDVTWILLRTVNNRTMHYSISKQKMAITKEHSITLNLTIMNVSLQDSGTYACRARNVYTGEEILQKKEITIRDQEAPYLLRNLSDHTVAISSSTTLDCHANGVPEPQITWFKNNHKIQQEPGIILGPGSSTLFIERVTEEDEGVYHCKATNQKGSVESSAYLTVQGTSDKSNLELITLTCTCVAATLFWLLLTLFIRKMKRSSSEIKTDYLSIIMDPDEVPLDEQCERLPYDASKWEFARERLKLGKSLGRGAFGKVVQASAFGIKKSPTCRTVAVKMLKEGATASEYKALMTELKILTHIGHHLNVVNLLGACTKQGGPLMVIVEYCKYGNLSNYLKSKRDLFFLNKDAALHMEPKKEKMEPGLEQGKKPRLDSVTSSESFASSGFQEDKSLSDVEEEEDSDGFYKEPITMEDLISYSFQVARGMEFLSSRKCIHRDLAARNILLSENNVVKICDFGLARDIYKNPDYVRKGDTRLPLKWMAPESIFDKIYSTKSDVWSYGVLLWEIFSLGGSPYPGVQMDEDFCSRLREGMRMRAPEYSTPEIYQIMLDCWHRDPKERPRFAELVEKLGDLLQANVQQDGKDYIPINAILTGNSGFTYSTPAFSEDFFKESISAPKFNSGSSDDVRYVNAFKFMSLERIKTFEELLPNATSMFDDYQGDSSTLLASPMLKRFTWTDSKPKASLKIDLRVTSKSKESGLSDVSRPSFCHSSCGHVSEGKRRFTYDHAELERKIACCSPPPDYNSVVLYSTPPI
Data set [2] concerns HUVEC. In words: cells. The conditions noted are these: Homo sapiens, 24 h.
In data set [3] the target is Epidermal growth factor receptor (Homo sapiens) (UniProt P00533). Kind of data set: Inhibition of EGFR phosphorylation in growth factor-stimulated HUVEC at 3 uM after 24 hrs.
For data set [4], the target named is Tyrosine-protein kinase receptor Tie-1 (Homo sapiens) (UniProt P35590). Kind of data set: Inhibition of TIE-1 phosphorylation in growth factor-stimulated HUVEC at 3 uM after 24 hrs.
Data set [5] has as its target T1, Tyrosine-protein kinase receptor TYRO3 (Homo sapiens) (UniProt Q06418).
T1 sequence (whole entry): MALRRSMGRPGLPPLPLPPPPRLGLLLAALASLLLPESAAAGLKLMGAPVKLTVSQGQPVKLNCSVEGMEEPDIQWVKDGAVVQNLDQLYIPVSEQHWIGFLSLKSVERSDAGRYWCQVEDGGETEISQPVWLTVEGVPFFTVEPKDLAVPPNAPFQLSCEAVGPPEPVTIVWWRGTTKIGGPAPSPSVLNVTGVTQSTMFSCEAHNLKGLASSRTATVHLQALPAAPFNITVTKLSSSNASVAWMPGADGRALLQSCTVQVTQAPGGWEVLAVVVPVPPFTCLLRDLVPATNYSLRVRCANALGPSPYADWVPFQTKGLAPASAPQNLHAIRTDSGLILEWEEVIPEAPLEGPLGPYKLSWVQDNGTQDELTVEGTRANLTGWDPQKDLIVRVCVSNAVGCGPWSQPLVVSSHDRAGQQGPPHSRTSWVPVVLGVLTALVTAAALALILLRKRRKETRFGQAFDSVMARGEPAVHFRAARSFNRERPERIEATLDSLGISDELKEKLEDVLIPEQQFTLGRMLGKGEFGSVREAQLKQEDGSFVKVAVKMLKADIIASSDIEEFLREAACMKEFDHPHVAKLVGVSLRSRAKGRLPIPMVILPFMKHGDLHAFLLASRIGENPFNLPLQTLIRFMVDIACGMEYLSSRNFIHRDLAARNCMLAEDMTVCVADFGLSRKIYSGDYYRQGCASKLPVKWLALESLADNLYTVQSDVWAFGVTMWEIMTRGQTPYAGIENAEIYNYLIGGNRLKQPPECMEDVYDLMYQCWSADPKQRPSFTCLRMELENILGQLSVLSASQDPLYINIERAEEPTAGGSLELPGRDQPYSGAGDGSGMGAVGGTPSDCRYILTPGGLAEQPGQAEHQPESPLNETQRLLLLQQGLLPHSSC
Kind of data set: Inhibition of DTK phosphorylation in growth factor-stimulated HUVEC at 3 uM after 24 hrs.

For data set [6], the target named is Vascular endothelial growth factor receptor 1 (Homo sapiens) (UniProt P17948). In words: Inhibition of VEGFR1 phosphorylation in growth factor-stimulated HUVEC at 3 uM after 24 hrs.
The target of data set [7] is T2, Ephrin type-A receptor 6 (Homo sapiens) (UniProt Q9UF33).
T2 sequence (whole entry): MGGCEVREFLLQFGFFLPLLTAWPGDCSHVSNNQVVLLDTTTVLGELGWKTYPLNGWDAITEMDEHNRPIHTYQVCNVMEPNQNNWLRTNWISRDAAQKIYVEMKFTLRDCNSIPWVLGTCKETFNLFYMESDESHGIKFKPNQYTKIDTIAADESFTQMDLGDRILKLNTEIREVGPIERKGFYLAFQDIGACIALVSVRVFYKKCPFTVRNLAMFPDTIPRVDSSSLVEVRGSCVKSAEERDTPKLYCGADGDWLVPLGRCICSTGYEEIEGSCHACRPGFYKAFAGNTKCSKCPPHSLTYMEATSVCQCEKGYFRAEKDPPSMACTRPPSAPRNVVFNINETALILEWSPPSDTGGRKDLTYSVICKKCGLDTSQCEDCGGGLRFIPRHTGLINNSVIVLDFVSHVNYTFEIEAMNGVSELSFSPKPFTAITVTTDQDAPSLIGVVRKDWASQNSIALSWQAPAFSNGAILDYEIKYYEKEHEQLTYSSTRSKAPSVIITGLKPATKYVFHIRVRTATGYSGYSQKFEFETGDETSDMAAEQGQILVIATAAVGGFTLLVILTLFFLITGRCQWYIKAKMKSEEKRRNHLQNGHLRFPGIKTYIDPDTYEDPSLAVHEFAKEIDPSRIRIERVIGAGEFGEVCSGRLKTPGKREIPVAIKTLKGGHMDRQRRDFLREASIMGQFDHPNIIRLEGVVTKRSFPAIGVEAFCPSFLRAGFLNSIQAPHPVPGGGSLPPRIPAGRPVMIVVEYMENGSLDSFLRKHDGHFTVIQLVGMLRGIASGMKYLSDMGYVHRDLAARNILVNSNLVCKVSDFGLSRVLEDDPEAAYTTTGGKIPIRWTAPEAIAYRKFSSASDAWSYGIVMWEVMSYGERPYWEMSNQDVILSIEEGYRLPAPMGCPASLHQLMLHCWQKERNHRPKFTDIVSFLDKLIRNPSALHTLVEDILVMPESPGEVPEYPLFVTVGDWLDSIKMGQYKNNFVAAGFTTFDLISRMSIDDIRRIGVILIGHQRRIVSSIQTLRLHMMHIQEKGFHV
Kind of data set: Inhibition of EPHA6 phosphorylation in growth factor-stimulated HUVEC at 3 uM after 24 hrs.

Data set [8] concerns the target T3, Vascular endothelial growth factor receptor 2 (Homo sapiens, UniProt P35968). Kind of data set: Inhibition of VEGFR2 phosphorylation in growth factor-stimulated HUVEC at 3 uM after 24 hrs.
For data set [9], the target named is Tyrosine-protein kinase receptor UFO (Homo sapiens) (UniProt P30530). Kind of data set: Inhibition of AXL phosphorylation in growth factor-stimulated HUVEC at 3 uM after 24 hrs.
Chain of Tyrosine-protein kinase receptor UFO (Homo sapiens) (P30530 whole entry): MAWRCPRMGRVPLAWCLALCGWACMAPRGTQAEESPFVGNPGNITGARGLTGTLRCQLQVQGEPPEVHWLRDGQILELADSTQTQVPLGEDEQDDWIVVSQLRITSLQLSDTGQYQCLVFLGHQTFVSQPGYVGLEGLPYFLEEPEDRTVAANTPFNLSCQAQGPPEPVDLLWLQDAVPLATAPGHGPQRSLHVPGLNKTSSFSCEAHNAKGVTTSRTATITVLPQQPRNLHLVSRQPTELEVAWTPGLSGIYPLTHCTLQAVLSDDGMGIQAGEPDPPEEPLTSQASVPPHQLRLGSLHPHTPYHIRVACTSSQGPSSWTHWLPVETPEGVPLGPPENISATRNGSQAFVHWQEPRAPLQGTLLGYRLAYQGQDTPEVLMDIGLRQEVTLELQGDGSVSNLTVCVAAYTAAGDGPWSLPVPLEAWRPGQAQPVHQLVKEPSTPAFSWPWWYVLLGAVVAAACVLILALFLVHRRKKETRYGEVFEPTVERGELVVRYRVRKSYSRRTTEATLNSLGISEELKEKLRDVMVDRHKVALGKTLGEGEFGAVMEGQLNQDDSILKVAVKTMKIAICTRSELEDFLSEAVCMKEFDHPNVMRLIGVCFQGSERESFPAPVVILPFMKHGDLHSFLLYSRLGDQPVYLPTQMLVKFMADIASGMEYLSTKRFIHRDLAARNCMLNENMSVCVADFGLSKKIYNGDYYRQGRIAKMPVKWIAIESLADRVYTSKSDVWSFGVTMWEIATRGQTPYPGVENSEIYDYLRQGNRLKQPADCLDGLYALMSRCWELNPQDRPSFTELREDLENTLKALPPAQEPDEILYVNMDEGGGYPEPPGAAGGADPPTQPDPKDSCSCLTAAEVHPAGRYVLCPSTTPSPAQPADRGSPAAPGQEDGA
The target in data set [10] is Tyrosine-protein kinase transmembrane receptor ROR2 (Homo sapiens) (UniProt Q01974). Kind of data set: Inhibition of ROR2 phosphorylation in growth factor-stimulated HUVEC at 3 uM after 24 hrs.
Chain of Tyrosine-protein kinase transmembrane receptor ROR2 (Homo sapiens) (Q01974 whole entry): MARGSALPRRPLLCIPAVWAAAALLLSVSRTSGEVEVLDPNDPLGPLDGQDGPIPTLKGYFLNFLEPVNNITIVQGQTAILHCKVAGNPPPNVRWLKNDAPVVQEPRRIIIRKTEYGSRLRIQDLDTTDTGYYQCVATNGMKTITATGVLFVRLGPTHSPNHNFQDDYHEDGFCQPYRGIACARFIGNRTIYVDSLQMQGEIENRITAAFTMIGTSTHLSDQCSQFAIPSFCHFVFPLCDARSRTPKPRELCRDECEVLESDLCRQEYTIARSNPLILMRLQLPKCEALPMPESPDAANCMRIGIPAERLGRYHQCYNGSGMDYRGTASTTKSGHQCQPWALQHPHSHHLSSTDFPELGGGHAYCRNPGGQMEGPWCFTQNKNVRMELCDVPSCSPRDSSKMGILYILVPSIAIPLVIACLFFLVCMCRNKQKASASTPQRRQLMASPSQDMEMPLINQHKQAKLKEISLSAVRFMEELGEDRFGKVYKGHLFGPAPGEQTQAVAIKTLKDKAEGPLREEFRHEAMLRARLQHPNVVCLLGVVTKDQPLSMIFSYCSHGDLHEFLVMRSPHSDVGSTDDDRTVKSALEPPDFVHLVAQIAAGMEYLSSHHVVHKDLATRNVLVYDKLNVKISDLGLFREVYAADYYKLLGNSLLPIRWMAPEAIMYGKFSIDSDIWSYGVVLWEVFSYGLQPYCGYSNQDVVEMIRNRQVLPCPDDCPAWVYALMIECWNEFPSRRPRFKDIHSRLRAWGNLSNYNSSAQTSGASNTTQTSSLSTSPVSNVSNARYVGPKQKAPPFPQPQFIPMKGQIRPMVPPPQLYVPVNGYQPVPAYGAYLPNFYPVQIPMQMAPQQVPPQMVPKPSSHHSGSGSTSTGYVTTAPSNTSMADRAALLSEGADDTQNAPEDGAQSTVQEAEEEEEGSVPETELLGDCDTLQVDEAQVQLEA
Data set [11] relates to HUVEC. In words: Cytostatic activity against HUVEC assessed as decrease in metabolic activity at 100 uM after 24 hrs by MTT assay relative to control. The arrangement: scale not given: the % may be the effect or the level left. In kind it is ADME, cell-based. To be noted: human. In outline:
(§1)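 Primary HUVEC (passage ≤5) seeded at 20,000 cells/cm² in complete medium; after 24 h, exposed to test agent (0–100 µM) in RPMI 1640 + 2% heat-inactivated FCS for 24 h. MTT 0.4 mg/mL, 37 °C for 3 h; formazan dissolved in DMSO, absorbance read at 570/630 nm. Expressed as % variation vs untreated medium; mean ± SD, n = 3 in triplicate.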

Data set [12] concerns HUVEC. In words: Cytostatic activity against HUVEC assessed as decrease in metabolic activity at 1.5 uM after 24 hrs by MTT assay relative to control. It counts as ADME, cell-based. The conditions noted are these: human. On the set-up: scale not given: the % may be the effect or the level left. In outline:
as §1
(Tetrazolium dyes change colour on reduction, which living cells bring about.)

For data set [13], the system named is HUVEC. Kind of data set: Cytotoxicity against HUVEC assessed as decrease in cell viability at 1 to 100 uM after 24 hrs by Hoechst 33258 staining method. It counts as cell-based. The conditions noted are these: human. In outline:
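HUVEC seeded at 20,000 cells/cm²; after 24 h, treated with test agent (0–100 µM) in RPMI 1640 + 2% FCS for 24 h. Cells lysed by freezing at −80 °C, lysates incubated with Hoechst 33258 for 1 h with agitation. Fluorescence read at ex 360/em 460 nm; expressed as % variation vs untreated; mean ± SD, n = 3 in triplicate.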

For data set [14], the system named is HUVEC. Kind of data set: Cytostatic activity against HUVEC assessed as decrease in metabolic activity after 24 hrs by MTT assay. It counts as ADME, cell-based, Homo sapiens. In outline:
as §1

Data set [15] concerns the target T3, Vascular endothelial growth factor receptor 2. In words: Inhibition of human recombinant VEGFR2.

For orientation: EC50 means the concentration that produces a half-maximal response. One may read the IC50 as the concentration at which inhibition is half-maximal.

T3 sequence (P35968 whole entry): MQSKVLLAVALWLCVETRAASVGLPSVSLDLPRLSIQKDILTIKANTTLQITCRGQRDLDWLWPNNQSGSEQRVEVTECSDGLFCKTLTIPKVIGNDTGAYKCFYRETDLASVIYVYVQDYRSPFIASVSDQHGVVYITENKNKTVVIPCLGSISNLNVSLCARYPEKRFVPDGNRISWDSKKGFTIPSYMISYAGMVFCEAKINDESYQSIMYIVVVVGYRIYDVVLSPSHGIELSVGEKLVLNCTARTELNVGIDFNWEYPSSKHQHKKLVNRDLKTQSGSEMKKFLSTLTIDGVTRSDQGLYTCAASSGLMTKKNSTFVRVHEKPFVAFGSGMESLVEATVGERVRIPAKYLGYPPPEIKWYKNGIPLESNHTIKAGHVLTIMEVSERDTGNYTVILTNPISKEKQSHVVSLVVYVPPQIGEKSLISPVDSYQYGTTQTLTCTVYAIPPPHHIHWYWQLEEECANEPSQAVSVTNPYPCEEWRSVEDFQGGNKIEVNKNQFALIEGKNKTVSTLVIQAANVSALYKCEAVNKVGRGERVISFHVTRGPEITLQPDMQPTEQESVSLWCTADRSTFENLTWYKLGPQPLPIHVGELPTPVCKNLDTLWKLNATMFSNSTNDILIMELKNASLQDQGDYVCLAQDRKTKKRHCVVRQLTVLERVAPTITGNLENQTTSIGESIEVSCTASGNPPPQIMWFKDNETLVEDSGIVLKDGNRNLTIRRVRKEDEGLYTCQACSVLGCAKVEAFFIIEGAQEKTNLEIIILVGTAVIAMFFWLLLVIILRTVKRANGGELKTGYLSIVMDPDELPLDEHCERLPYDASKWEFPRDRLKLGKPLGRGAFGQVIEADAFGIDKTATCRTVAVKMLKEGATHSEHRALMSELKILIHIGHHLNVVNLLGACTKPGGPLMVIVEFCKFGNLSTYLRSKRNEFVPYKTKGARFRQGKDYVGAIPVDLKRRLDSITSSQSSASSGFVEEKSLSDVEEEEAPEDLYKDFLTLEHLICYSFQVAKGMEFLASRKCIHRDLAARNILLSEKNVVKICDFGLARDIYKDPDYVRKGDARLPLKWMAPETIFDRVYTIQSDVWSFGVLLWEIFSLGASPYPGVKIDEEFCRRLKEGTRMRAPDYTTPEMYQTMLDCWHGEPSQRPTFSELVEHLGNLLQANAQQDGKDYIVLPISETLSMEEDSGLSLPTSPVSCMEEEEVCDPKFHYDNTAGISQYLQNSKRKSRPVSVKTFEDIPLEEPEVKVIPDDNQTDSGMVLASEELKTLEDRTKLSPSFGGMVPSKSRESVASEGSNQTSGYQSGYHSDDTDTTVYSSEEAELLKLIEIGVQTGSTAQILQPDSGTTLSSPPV

On to `CCN(CC)CCNC(=O)c1c(C)[nH]c(/C=C2\C(=O)Nc3ccc(F)cc32)c1C` [SUNITINIB], for which the inhibition result in data set [1] was “Active”. This compound gave an EC50 with HUVEC [2] of 645 nM.

For `O=c1[nH]c(CN2CCCCC2)nc2cc(-c3cn(Cc4ccccc4)c4ccccc34)sc12` [listing 1 of 2 here], the inhibition result in [3], in data set [4], in data set [5], in data set [6], in data set [7] and in data set [8] was “Active” in each case. In addition, the inhibition entry in data set [9] and in data set [10] was “Active” in each case.

Regarding `O=C(O)C(O)C(O)C(=O)O.O=c1[nH]c(CN2CCCCC2)nc2cc(-c3cn(Cc4ccccc4)c4ccccc34)sc12`, the Activity in the data set with HUVEC [11] is reported as 51%; in the data set with HUVEC [12], 9%; with HUVEC [13], “Non-toxic”; in the data set on HUVEC [14] (human, huvec) it was “Dose-dependent effect”. The EC50 in the data set on HUVEC [2] amounted to 31 nM; in the data set on HUVEC [14] (Homo sapiens, HUVEC) it was 12000 nM.

As for `O=c1[nH]c(CN2CCCCC2)nc2cc(-c3cn(Cc4ccccc4)c4ccccc34)sc12` [listing 2 of 2 here], the IC50 in data set [15] came out at 2250 nM.
